Laboratory results published in ChEMBL document CHEMBL1124476, “1-(2-aminoethyl)-6-aryl-4H- [1,2,4]triazolo[4,3-a][1,4]benzodiazepines with diuretic and natriuretic activity” (J Med Chem, 1989).

Legend:
Rattus norvegicus [1] = species on record: Rattus norvegicus; test: […]; format: ADME, organism-based, Urine; design: dose 3 mg/kg, route oral; conditions: in vivo, po, 3 mg/kg
Summary of the method: (§1)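 Male Sprague-Dawley rats, about 160 g, fasted 24 h and water withheld 1 1/2 h beforehand; food and water withheld during the test. Dosing by gavage with 25 mL/kg 0.9% saline containing 0.5% (carboxymethyl)cellulose, agent dissolved or suspended. Three cages of two rats each per dose, held in metabolism cages. Urine collected over 5 h. Volume given in mL, Na+ in mequiv. Significance versus control at P < 0.05.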

Rattus norvegicus [2] = test: Mean excretion of sodium in conscious rats at a dose of 10 mg/kg given orally; format: ADME, organism-based; design: dose 10 mg/kg, route oral; conditions: in vivo, po; summary of the method: as §1
Rattus norvegicus [3] = test: Mean excretion of potassium in conscious rats at a dose of 10 mg/kg given orally; format: ADME, organism-based; design: dose 10 mg/kg, route oral; conditions: in vivo, po
Summary of the method: (§2)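 Secondary dose-response in male Sprague-Dawley rats (~160 g), fasted and hydrated as in the primary screen. Oral gavage at 0.3-100 mg/kg in 25 mL/kg saline/0.5% CMC, three cages of two rats per dose. Urine collected 5 h; Na, K, Cl, HCO3 measured. Values are mean excretion (mequiv), compared with controls at P < 0.05.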

Rattus norvegicus [4] = test: Mean excretion of chloride in conscious rats at a dose of 1.0 mg/kg given orally; format: ADME, organism-based; design: dose 1 mg/kg, route oral; conditions: in vivo, po; summary of the method: as §2
[5] = Diuretic activity at 40 mg/kg (screening dose-75 umol/kg) in […] in a two stage experiment; T/C1.2 = urine vol of treated rats / urine vol of control rats; format: functional
Summary of the method: (§3)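 40 mg/kg given by gavage in 25 mL/kg 0.9% saline with 0.5% (carboxymethyl)cellulose. Four rats per agent, two per metabolism cage; 20 controls; 5 h urine. T/C = treated/control urine volume. Stage-1 T/C of 1.66 or more leads to stage 2; product T/C1·T/C2 of 3.34 or more counts as active.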

Rattus norvegicus [6] = test: Mean excretion of potassium in conscious rats at a dose of 100 mg/kg given orally; format: ADME, organism-based; design: dose 100 mg/kg, route oral; conditions: in vivo, po; summary of the method: as §2
Rattus norvegicus [7] = test: Mean excretion of sodium in conscious rats at a dose of 100 mg/kg given orally; format: ADME, organism-based; design: dose 100 mg/kg, route oral; conditions: in vivo, po; summary of the method: as §1
Rattus norvegicus [8] = test: Mean excretion of sodium in conscious rats at a dose of 3.0 mg/kg given orally; format: ADME, organism-based; design: dose 3 mg/kg, route oral; conditions: in vivo, po; summary of the method: as §1
Rattus norvegicus [9] = test: Mean excretion of chloride in conscious rats at a dose of 100 mg/kg given orally; format: ADME, organism-based; design: dose 100 mg/kg, route oral; conditions: in vivo, po; summary of the method: as §2
Rattus norvegicus [10] = test: Mean excretion of Cl- in conscious rats at a dose of 0.3 mg/kg given orally; format: ADME, organism-based, Urine; design: dose 0.3 mg/kg, route oral; conditions: in vivo, po
Summary of the method: (§4)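 Dose-response test in male Sprague-Dawley rats of about 160 g, fasted 24 h, with water withheld 1½ h before and during the test. Each rat got a single gavage of 25 mL/kg 0.9% saline with 0.5% carboxymethylcellulose carrying the agent (0.3–100 mg/kg range). Rats were housed two per metabolism cage, and urine was collected for 5 h. Mean urine volume (mL) was compared with controls (P < 0.05).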

Rattus norvegicus [11] = species on record: Rattus norvegicus; test: […]; format: ADME, organism-based, Urine; design: dose 1 mg/kg, route oral; conditions: in vivo, po, 1 mg/kg; summary of the method: as §4
Rattus norvegicus [12] = test: Mean excretion of sodium in conscious rats at a dose of 30 mg/kg given orally; format: ADME, organism-based; design: dose 30 mg/kg, route oral; conditions: in vivo, po; summary of the method: as §1
Rattus norvegicus [13] = test: Mean excretion of chloride in conscious rats at a dose of 30 mg/kg given orally; format: ADME, organism-based; design: dose 30 mg/kg, route oral; conditions: in vivo, po; summary of the method: as §2
Rattus norvegicus [14] = species on record: Rattus norvegicus; test: […]; format: ADME, organism-based, Urine; design: dose 10 mg/kg, route oral; conditions: in vivo, po, 10 mg/kg; summary of the method: as §1
Rattus norvegicus [15] = test: Mean excretion of potassium in conscious rats at a dose of 1.0 mg/kg given orally; format: ADME, organism-based; design: dose 1 mg/kg, route oral; conditions: in vivo, po; summary of the method: as §2
[16] = Diuretic activity at 40 mg/kg (screening dose-75 umol/kg) in […] in a one stage experiment; T/C = urine vol of treated rats / urine vol of control rats; format: functional; summary of the method: as §3
Rattus norvegicus [17] = species on record: Rattus norvegicus; test: […]; format: ADME, organism-based, Urine; design: dose 100 mg/kg, route oral; conditions: in vivo, po, 100 mg/kg; summary of the method: as §1
Rattus norvegicus [18] = test: Mean excretion of potassium in conscious rats at a dose of 0.3 mg/kg given orally; format: ADME, organism-based; design: dose 0.3 mg/kg, route oral; conditions: in vivo, po; summary of the method: as §2
Rattus norvegicus [19] = species on record: Rattus norvegicus; test: […]; format: ADME, organism-based, Urine; design: dose 0.3 mg/kg, route oral; conditions: in vivo, po, 0.3 mg/kg; summary of the method: as §4
Rattus norvegicus [20] = test: Mean excretion of […] in conscious rats at a dose of 1.0 mg/kg given orally; format: ADME, organism-based; design: dose 1 mg/kg, route oral; conditions: in vivo, po; summary of the method: as §1
Rattus norvegicus [21] = species on record: Rattus norvegicus; test: […]; format: ADME, organism-based, Urine; design: dose 30 mg/kg, route oral; conditions: in vivo, po, 30 mg/kg; summary of the method: as §1
Rattus norvegicus [22] = test: Mean excretion of chloride in conscious rats at a dose of 3.0 mg/kg given orally; format: ADME, organism-based; design: dose 3 mg/kg, route oral; conditions: in vivo, po; summary of the method: as §2
Rattus norvegicus [23] = test: Mean excretion of chloride in conscious rats at a dose of 10 mg/kg given orally; format: ADME, organism-based; design: dose 10 mg/kg, route oral; conditions: in vivo, po; summary of the method: as §2
Rattus norvegicus [24] = test: Mean excretion of sodium in conscious rats at a dose of 0.3 mg/kg given orally; format: ADME, organism-based; design: dose 0.3 mg/kg, route oral; conditions: in vivo, po; summary of the method: as §1
Rattus norvegicus [25] = test: Mean excretion of potassium in conscious rats at a dose of 3.0 mg/kg given orally; format: ADME, organism-based; design: dose 3 mg/kg, route oral; conditions: in vivo, po; summary of the method: as §2
Rattus norvegicus [26] = test: Mean excretion of potassium in conscious rats at a dose of 30 mg/kg given orally; format: ADME, organism-based; design: dose 30 mg/kg, route oral; conditions: in vivo, po; summary of the method: as §2
[27] = Diuretic activity at 40 mg/kg (screening dose-82.5 umol/kg) in […] in a one stage experiment; T/C = urine vol of treated rats / urine vol of control rats; format: functional; summary of the method: as §3
[28] = Diuretic activity at 40 mg/kg (screening dose-103.9 umol/kg) in […] in a one stage experiment; T/C = urine vol of treated rats / urine vol of control rats; format: functional; summary of the method: as §3
[29] = Diuretic activity at 40 mg/kg (screening dose-97.3 umol/kg) in […] in a one stage experiment; T/C = urine vol of treated rats / urine vol of control rats; format: functional; summary of the method: as §3
[30] = Diuretic activity at 40 mg/kg (screening dose-97.3 umol/kg) in […] in a two stage experiment; T/C1.2 = urine vol of treated rats / urine vol of control rats; format: functional; summary of the method: as §3
[31] = Diuretic activity at 40 mg/kg (screening dose 84.7 umol/kg) in […] in a one stage experiment; T/C = urine vol of treated rats / urine vol of control rats; format: functional; summary of the method: as §3
[32] = Diuretic activity at 40 mg/kg (screening dose-84.7 umol/kg) in […] in a two stage experiment; T/C1.2 = urine vol of treated rats / urine vol of control rats; format: functional; summary of the method: as §3
[33] = Diuretic activity at 40 mg/kg (screening dose 84 umol/kg) in […] in a one stage experiment; T/C = urine vol of treated rats / urine vol of control rats; format: functional; summary of the method: as §3

Structure (SMILES)	Mean urine volume (Rattus norvegicus [1]) [mL]	Mean excretion of Na+ (Rattus norvegicus [2]) [m equiv]	Mean excretion of K+ (Rattus norvegicus [3]) [m equiv]	Mean excretion of Cl- (Rattus norvegicus [4]) [m equiv]	Mean excretion of K+ (Rattus norvegicus [6]) [m equiv]	Mean excretion of Na+ (Rattus norvegicus [7]) [m equiv]	Mean excretion of Na+ (Rattus norvegicus [8]) [m equiv]	Mean excretion of Cl- (Rattus norvegicus [9]) [m equiv]	Mean excretion of Cl- (Rattus norvegicus [10]) [m equiv]	Mean urine volume (Rattus norvegicus [11]) [mL]	Mean excretion of Na+ (Rattus norvegicus [12]) [m equiv]	Mean excretion of Cl- (Rattus norvegicus [13]) [m equiv]	Mean urine volume (Rattus norvegicus [14]) [mL]	Mean excretion of K+ (Rattus norvegicus [15]) [m equiv]	Mean urine volume (Rattus norvegicus [17]) [mL]	Mean excretion of K+ (Rattus norvegicus [18]) [m equiv]	Mean urine volume (Rattus norvegicus [19]) [mL]	Mean excretion of Na+ (Rattus norvegicus [20]) [m equiv]	Mean urine volume (Rattus norvegicus [21]) [mL]	Mean excretion of Cl- (Rattus norvegicus [22]) [m equiv]	further results
CN(C)CC(c1ccccc1)c1nnc2n1-c1ccc(I)cc1C(c1ccccc1)=NC2 (stereo unspecified)	4.86	1.64	0.19	0.7	0.24	2.09	0.66	1.82	0.8	4.8	1.98	1.73	10.8	0.25	14.57	0.18	5.09	0.65	12.9	0.76	T/C 1.2 [5]: 9.39; T/C 1 [16]: 3.26; Mean excretion of Cl- (Rattus norvegicus [23]): 1.5 m equiv; Mean excretion of Na+ (Rattus norvegicus [24]): 0.75 m equiv; Mean excretion of K+ (Rattus norvegicus [25]): 0.23 m equiv; Mean excretion of K+ (Rattus norvegicus [26]): 0.24 m equiv
COC(CN(C)C)c1nnc2n1-c1ccc(Cl)cc1C(c1ccccc1)=NC2 (stereo unspecified)																					T/C 1 [27]: 1.32
Clc1ccc2c(c1)C(c1ccccc1)=NCc1nnc(Cc3ccccc3)n1-2																					T/C 1 [28]: 0.96
CN(C)CCc1nnc2n1-c1ccc(Br)cc1C(c1ccccn1)=NC2	5.53	0.77	0.33	0.7	0.41	1.26	0.79	1.21	0.81	4.69	1.03	1.05	5.63	0.32	11.02	0.38	5.94	0.6	8.05	0.84	T/C 1 [29]: 1.75; T/C 1.2 [30]: 3.46; Mean excretion of Cl- (Rattus norvegicus [23]): 0.81 m equiv; Mean excretion of Na+ (Rattus norvegicus [24]): 0.74 m equiv; Mean excretion of K+ (Rattus norvegicus [25]): 0.39 m equiv; Mean excretion of K+ (Rattus norvegicus [26]): 0.37 m equiv
CN(C)CC(c1ccccc1Cl)c1nnc2n1-c1ccc(Cl)cc1C(c1ccccc1)=NC2 (stereo unspecified)	4.67	1.03	0.21	0.93	0.22	1.76	0.81	1.69	1.08	4.54	1.22	1.21	5.37	0.24	9.85	0.25	5.36	0.93	6.73	0.84	T/C 1 [31]: 1.67; Mean excretion of Cl- (Rattus norvegicus [23]): 1.13 m equiv; T/C 1.2 [32]: 3.77; Mean excretion of Na+ (Rattus norvegicus [24]): 1 m equiv; Mean excretion of K+ (Rattus norvegicus [25]): 0.22 m equiv; Mean excretion of K+ (Rattus norvegicus [26]): 0.16 m equiv
CN(C)CC(c1ccc(Cl)cc1)c1nnc2n1-c1ccc(Cl)cc1C(c1ccccc1)=NC2 (stereo unspecified)																					T/C 1 [33]: 0.9
